From ChEMBL document CHEMBL1806473, “Structure-based optimization of click-based histone deacetylase inhibitors” (Eur J Med Chem, 2011)

Key:
Histone deacetylase = test: Inhibition of HDAC in human HeLa cells using Ac-Arg-Gly-Lys(Ac)-AMC as fluorescent substrate after 20 mins by fluorescence assay; assay type: cell-based
HL-60(TB) = test: Antiproliferative activity against human HL-60(TB) cells by SRB assay; assay type: functional
Procedure, shortened: (§1)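 Tested in the NCI in vitro disease-oriented human tumour cell line screen, with screening performed by NCI. Growth was read by SRB signal over the drug incubation period at five concentrations: 100, 10, 1.0, 0.1 and 0.01 μM. GI50 is the concentration that reduces growth of treated cells to half that of control cells.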

MOLT-4 [1] = test: Antiproliferative activity against human MOLT4 cells by SRB assay; assay type: functional
Procedure, shortened: (§2)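 Tested in the NCI in vitro human tumor cell line screen, run by the National Cancer Institute. Each compound was given at five concentrations (100, 10, 1.0, 0.1 and 0.01 μM). GI50 is the drug concentration that reduces growth of treated cells to half that of control cells during drug incubation, judged from the SRB signal.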

RPMI-8226 = test: Antiproliferative activity against human RPMI8226 cells by SRB assay; assay type: functional; procedure, shortened: as §2
SR = test: Antiproliferative activity against human SR cells by SRB assay; assay type: functional
Procedure, shortened: (§3)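 Cell growth was tested in the NIH in vitro disease-oriented human tumor cell line screen, which NCI ran for these compounds. Compounds were tested at five concentrations (100, 10, 1.0, 0.1 and 0.01 μM), and growth was read by SRB signal. GI50 is the drug concentration that reduces growth of treated cells to half that of control cells during drug incubation.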

EKVX [2] = test: Antiproliferative activity against human EKVX cells by SRB assay; assay type: functional; procedure, shortened: as §2
HOP-62 [3] = test: Antiproliferative activity against human HOP62 cells by SRB assay; assay type: functional; procedure, shortened: as §2
NCI-H226 [4] = test: Antiproliferative activity against human NCI-H226 cells by SRB assay; assay type: functional; procedure, shortened: as §2
NCI-H23 = test: Antiproliferative activity against human NCI-H23 cells by SRB assay; assay type: functional; procedure, shortened: as §2
NCI-H522 [5] = test: Antiproliferative activity against human NCI-H522 cells by SRB assay; assay type: functional; procedure, shortened: as §2
COLO 205 = test: Antiproliferative activity against human COLO205 cells by SRB assay; assay type: functional; procedure, shortened: as §2
HCT-15 = test: Antiproliferative activity against human HCT15 cells by SRB assay; assay type: functional; procedure, shortened: as §2
HT-29 = test: Antiproliferative activity against human HT-29 cells by SRB assay; assay type: functional; procedure, shortened: as §2
KM12 [6] = test: Antiproliferative activity against human KM12 cells by SRB assay; assay type: functional; procedure, shortened: as §2
SF-295 = test: Antiproliferative activity against human SF295 cells by SRB assay; assay type: functional; procedure, shortened: as §2
SK-MEL-2 [7] = test: Antiproliferative activity against human SK-MEL-2 cells by SRB assay; assay type: functional; procedure, shortened: as §2
SK-MEL-28 [8] = test: Antiproliferative activity against human SK-MEL-28 cells by SRB assay; assay type: functional; procedure, shortened: as §2
OVCAR-4 = test: Antiproliferative activity against human OVCAR4 cells by SRB assay; assay type: functional; procedure, shortened: as §2
SK-OV-3 = test: Antiproliferative activity against human SKOV3 cells by SRB assay; assay type: functional; procedure, shortened: as §2
CAKI-1 [9] = test: Antiproliferative activity against human Caki1 cells by SRB assay; assay type: functional; procedure, shortened: as §2
TK-10 = test: Antiproliferative activity against human TK10 cells by SRB assay; assay type: functional; procedure, shortened: as §3
PC-3 [10] = test: Antiproliferative activity against human PC3 cells by SRB assay; assay type: functional; procedure, shortened: as §2
MDA-MB-231 [11] = test: Antiproliferative activity against human MDA-MB-231 cells by SRB assay; assay type: functional; procedure, shortened: as §2
CCRF-CEM = test: Cytotoxicity against human CCRF-CEM cells; assay type: cell-based
MOLT-4 [12] = test: Cytotoxicity against human MOLT4 cells; assay type: cell-based
EKVX [13] = test: Cytotoxicity against human EKVX cells; assay type: cell-based; procedure, shortened: as §1
HOP-62 [14] = test: Cytotoxicity against human HOP62 cells; assay type: cell-based; procedure, shortened: as §1
HOP-92 = test: Cytotoxicity against human HOP92 cells; assay type: cell-based
NCI-H226 [15] = test: Cytotoxicity against human NCI-H226 cells; assay type: cell-based
NCI-H522 [16] = test: Cytotoxicity against human NCI-H522 cells; assay type: cell-based; procedure, shortened: as §1
HCT-116 = test: Cytotoxicity against human HCT116 cells; assay type: cell-based; procedure, shortened: as §1
KM12 [17] = test: Cytotoxicity against human KM12 cells; assay type: cell-based
SNB-19 = test: Cytotoxicity against human SNB19 cells; assay type: cell-based
Procedure, shortened: (§4)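 Screened by NCI in its in vitro disease-oriented human tumour cell line panel. Compounds tested at five concentrations (100, 10, 1.0, 0.1 and 0.01 μM). Growth read by sulforhodamine B (SRB) signal. GI50 is the concentration reducing growth of treated cells to half that of control cells during the drug incubation.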

SNB-75 = test: Cytotoxicity against human SNB75 cells; assay type: cell-based; procedure, shortened: as §4
U-251 = test: Cytotoxicity against human U251 cells; assay type: cell-based; procedure, shortened: as §4
Malme-3M = test: Cytotoxicity against human MALME-3M cells; assay type: cell-based; procedure, shortened: as §1
SK-MEL-2 [18] = test: Cytotoxicity against human SK-MEL-2 cells; assay type: cell-based; procedure, shortened: as §1
SK-MEL-28 [19] = test: Cytotoxicity against human SK-MEL-28 cells; assay type: cell-based
SK-MEL-5 = test: Cytotoxicity against human SK-MEL-5 cells; assay type: cell-based
OVCAR-3 = test: Cytotoxicity against human OVCAR3 cells; assay type: cell-based; procedure, shortened: as §1
A498 = test: Cytotoxicity against human A498 cells; assay type: cell-based
CAKI-1 [20] = test: Cytotoxicity against human Caki1 cells; assay type: cell-based
RXF 393 = test: Cytotoxicity against human RXF393 cells; assay type: cell-based; procedure, shortened: as §1
SN12C = test: Cytotoxicity against human SN12C cells; assay type: cell-based; procedure, shortened: as §4
PC-3 [21] = test: Cytotoxicity against human PC3 cells; assay type: cell-based
MCF7 = test: Cytotoxicity against human MCF7 cells; assay type: cell-based
MDA-MB-231 [22] = test: Cytotoxicity against human MDA-MB-231 cells; assay type: functional; procedure, shortened: as §1

SMILES: CC(C)C(/C=C/c1ccccc1)n1cc(/C=C/C(=O)NO)nn1 (configuration not stated)
- IC50 (Histone deacetylase): 22 nM
- GI50 (HL-60(TB)): 728 nM
- GI50 (MOLT-4 [1]): 427 nM
- GI50 (RPMI-8226): 317 nM
- GI50 (SR): 213 nM
- GI50 (EKVX [2]): 1810 nM
- GI50 (HOP-62 [3]): 1240 nM
- GI50 (NCI-H226 [4]): 2380 nM
- GI50 (NCI-H23): 1640 nM
- GI50 (NCI-H522 [5]): 582 nM
- GI50 (COLO 205): 932 nM
- GI50 (HCT-15): 2900 nM
- GI50 (HT-29): 827 nM
- GI50 (KM12 [6]): 1220 nM
- GI50 (SF-295): 1470 nM
- GI50 (SK-MEL-2 [7]): 1520 nM
- GI50 (SK-MEL-28 [8]): 1590 nM
- GI50 (OVCAR-4): 4060 nM
- GI50 (SK-OV-3): 1490 nM
- GI50 (CAKI-1 [9]): 487 nM
- GI50 (TK-10): 531 nM
- GI50 (PC-3 [10]): 1650 nM
- GI50 (MDA-MB-231 [11]): 1970 nM
- LC50 (CCRF-CEM): > 100000 nM
- LC50 (MOLT-4 [12]): > 100000 nM
- LC50 (EKVX [13]): > 100000 nM
- LC50 (HOP-62 [14]): 23400 nM
- LC50 (HOP-92): 22100 nM
- LC50 (NCI-H226 [15]): 40100 nM
- LC50 (NCI-H522 [16]): 8480 nM
- LC50 (HCT-116): 3850 nM
- LC50 (KM12 [17]): 9530 nM
- LC50 (SNB-19): 66600 nM
- LC50 (SNB-75): 38300 nM
- LC50 (U-251): 5660 nM
- LC50 (Malme-3M): 68400 nM
- LC50 (SK-MEL-2 [18]): > 100000 nM
- LC50 (SK-MEL-28 [19]): 44900 nM
- LC50 (SK-MEL-5): 5170 nM
- LC50 (OVCAR-3): 22100 nM
- LC50 (A498): 8630 nM
- LC50 (CAKI-1 [20]): 6300 nM
- LC50 (RXF 393): 7680 nM
- LC50 (SN12C): > 100000 nM
- LC50 (PC-3 [21]): 46500 nM
- LC50 (MCF7): > 100000 nM
- LC50 (MDA-MB-231 [22]): 73400 nM
